Assay outcomes: PubChem BioAssay, several laboratories
Rtt109 HAT inh: blocks Candida albicans Rtt109/Vps75 acetyltransferase activity. Q5AAJ8. purified Rtt109/Vps75, ThioGlo CoA-SH fluorescence, 4 h. inhibition, % at 34.9 µM. hit rate 0.16% among 330,000. AID 540336;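 active means inhibition of at least 50% in every replicate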
HDAC3 inh: blocks human histone deacetylase 3; O15379; recombinant HDAC3, fluorogenic peptide/trypsin coupled, fluorescence; inhibition, % at 8.3 µM; hit rate 0.15% among 320,000; AID 2718; in the data active means inhibition above about 26%, passing the limit was not always enough
Target sequence (O15379 whole entry, looked up): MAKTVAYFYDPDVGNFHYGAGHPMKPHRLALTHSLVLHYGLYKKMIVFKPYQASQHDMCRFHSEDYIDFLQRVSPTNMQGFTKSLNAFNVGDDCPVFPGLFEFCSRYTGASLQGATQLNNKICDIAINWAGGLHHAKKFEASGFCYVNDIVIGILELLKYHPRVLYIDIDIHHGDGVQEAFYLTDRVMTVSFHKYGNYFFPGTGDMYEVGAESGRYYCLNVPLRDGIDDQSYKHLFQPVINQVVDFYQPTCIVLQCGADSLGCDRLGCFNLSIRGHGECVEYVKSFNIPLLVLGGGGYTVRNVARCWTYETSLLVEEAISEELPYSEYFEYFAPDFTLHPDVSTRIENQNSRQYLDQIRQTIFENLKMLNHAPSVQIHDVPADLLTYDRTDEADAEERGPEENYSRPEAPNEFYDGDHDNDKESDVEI
FAS-TE inh: inhibitors of human fatty acid synthase thioesterase domain; P49327; recombinant FAS-TE, OMFH fluorogenic substrate, fluorescence endpoint; inhibition, % at 15 µM; hit rate 0.67% among 360,000;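 active means compounds whose normalised, plate-corrected inhibition of enzyme fluorescence in the single-dose primary screen is 50% or more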;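 further: 0% = DMSO with enzyme and 100% = substrate without enzyme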
PfM18AAP inh: blocks P. falciparum M18 aspartyl aminopeptidase; recombinant PfM18AAP, H-Glu-NHMec fluorogenic cleavage; inhibition, % at 7.35 µM; hit rate 1.2% among 290,000; AID 1822;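 active means inhibition above the campaign mean inhibition over all tested compounds plus 3 SD, cut at about 28% in these data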;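 further: 0% = plate median of test compound wells and 100% = 2 mM ZnCl2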
ALR inh: human ALR oxidase inhibition via reduced H2O2; P55789; purified ALR, DTT oxidation, H2O2 HRP-luminol luminescence; inhibition, % (test concentration not listed); hit rate 3.8% among 290,000;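 active means mean replicate inhibition above about 79%, with every replicate also reaching it, limit read from the data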
Target sequence (P55789 whole entry, looked up): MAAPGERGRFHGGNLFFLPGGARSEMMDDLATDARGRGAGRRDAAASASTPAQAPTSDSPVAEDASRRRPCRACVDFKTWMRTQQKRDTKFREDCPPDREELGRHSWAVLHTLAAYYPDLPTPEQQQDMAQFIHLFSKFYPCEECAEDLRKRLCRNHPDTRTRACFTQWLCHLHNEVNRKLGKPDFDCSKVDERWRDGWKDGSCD
UCH37 DUB inh: human UCH37 deubiquitinating enzyme inhibition; purified proteasome/UCH37, Ub-AMC cleavage fluorescence; AID 588478; hit rate 0.33% among 330,000; inhibition, % (test concentration not listed); Q9Y5K5;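 active means mean inhibition over replicate wells above about 20%, limit read from the data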;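 further: 0% = compound-free wells with enzyme and 100% = wells lacking proteasome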
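Signal – fluorescence, ex 355 nm, em 460 nm · System – Proteasome-bound UCH37 · Input – 0.15 nM proteasome as dispensed · Timing – 30 min preincubation with enzyme, 25 min cleavage at room temperature · Read-out basis – percent inhibition of cleavage signal versus uninhibited and no-proteasome wells · Medium – Tris-HCl pH 7.4 with ATP-MgCl2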
FAS-TE inh conf: FAS thioesterase (human) inhibition, confirmation; shares compounds with FAS-TE inh; recombinant FAS-TE, OMFH fluorogenic substrate, fluorescence; inhibition, % at 15 µM; hit rate 45% among 2,300; AID 624325;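 active means compounds inhibiting the enzyme by at least 50% at 15 µM in any one of the replicates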;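 further: 0% = enzyme with DMSO only and 100% = wells lacking enzyme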
Numbers without * were called inactive; i = inactive; · = not tested or not shown. Only some compounds are listed: those with a hit (about 4.6% of all), similar ones and a draw of the others.

SMILES	Rtt109 HAT inh	HDAC3 inh	FAS-TE inh	PfM18AAP inh	ALR inh	UCH37 DUB inh	FAS-TE inh conf
O=C(Nc1ccc(Cl)cc1)Nn1cnc2ccccc2c1=O	1	-4	-1	-4	-2	3	·
OCCN(CCO)c1cc2c3ccccc3ccc2c2ccccc12	-9	·	-1	·	·	-221	·
Cc1cc(C)cc(NC(=O)CCNC(=O)c2ccc([N+](=O)[O-])cc2)c1	-2	-1	69*	-3	-7	4	16
Cc1ccc(C(COc2ccccc2O)=NO)cc1	·	·	·	·	·	5	·
O=C(NN=C/C=C/c1ccccc1)c1ccccc1Br	·	·	·	·	·	8	·
Cc1ccccc1-c1nc(CS(=O)(=O)CC(=O)NCCCN2CCCC2=O)c(C)o1	0	6	-6	2	7	-1	·
Cc1noc(NS(=O)(=O)c2ccc(NC(=O)CS(=O)(=O)c3ccccc3)cc2)c1C	4	2	0	-9	70	3	·
COc1ccc(C(=O)OC(C)C(=O)NC(C)CCc2ccccc2)cc1[N+](=O)[O-] (stereo unspecified)	-11	-2	59*	-1	2	5	32*
O=C(NN=Cc1ccccc1F)c1cccc(NC(=O)c2ccccc2Cl)c1	·	·	·	·	·	2	·
CC(C)c1ccc(/C=N/NC(=O)CN(c2cccc(Cl)c2Cl)S(C)(=O)=O)cc1	17	-5	57*	2	-2	·	58*
Cc1ccc(-c2nnc(NCc3nc4ccccc4[nH]3)c3ccccc23)cc1S(=O)(=O)N1CCCCC1	-4	·	69*	2	·	-16	21
O=C(CN1CCSCC1)NN=Cc1ccc(F)cc1	·	·	·	·	·	1	·
Cc1cccc(Oc2ccc(S(=O)(=O)N3CCCCC3)cc2NC(=O)C2=COCCO2)c1	-12	0	65*	·	·	1	6
COc1cc(NC(=O)CCC2CCCC2)cc(-n2cnnn2)c1	0	-5	60*	0	1	0	12
O=C(CON=Cc1ccc(Cl)cc1Cl)NNC(=O)c1cccc(Cl)c1	·	·	·	·	·	-1	·
CCOC(=O)c1sc(NC(=O)c2ccc(S(=O)(=O)N3CCCCC3)cc2)nc1-c1ccccc1	-6	-8	65*	-14	22	-18	12
CN(C)c1ccnc2sc(C(=O)c3ccc(Br)cc3)c(N)c12	·	6	33	-7	-3	-1	·
CCOC(=O)COc1ccccc1C=NO	·	·	·	·	·	3	·
Cc1ccc2nc(Cl)c(C=NNC(=O)c3ccccc3O)cc2c1	·	·	·	·	·	-6	·
COc1ccc(N2C(=O)C3C4c5ccccc5C(C=Nc5ccc(C)cc5C)(c5ccccc54)C3C2=O)cc1 (stereo unspecified)	7	4	56*	2	-8	4	0
COc1ccc(NC(=O)c2ccc3ccccc3n2)cc1S(=O)(=O)Nc1ccccc1Cl	-3	-5	64*	-5	-4	1	13
CC(C)(C)OC(=O)N[C@@H](CCCCNC(=O)OCc1ccccc1)c1nnc([C@H](CCCCNC(=O)OCc2ccccc2)NC(=O)OC(C)(C)C)o1	4	17	66*	·	-11	1	27
CC(C)(C)OC(=O)NCCCC[C@H](NC(=O)c1nc[nH]c1C(=O)N[C@@H](CCCCNC(=O)OC(C)(C)C)C(=O)OC(C)(C)C)C(=O)OC(C)(C)C	6	0	13	·	·	4	·
Cc1cc(C)nc(NN=Cc2ccc([N+](=O)[O-])o2)n1	·	·	·	·	·	13	·
CC(/C=C/c1ccccc1)=NNC(=O)c1cnccn1	·	·	·	·	·	9	·
SMILES	Rtt109 HAT inh	HDAC3 inh	FAS-TE inh	PfM18AAP inh	ALR inh	UCH37 DUB inh	FAS-TE inh conf
O=c1[nH]c(CN2CCN(S(=O)(=O)c3cccs3)CC2)nc2c(Br)cc(Br)cc12	0	-3	55*	-6	-7	1	38*
CCn1cc(C(=O)NCc2ccco2)c(=O)c2cc(S(=O)(=O)N3CCC(C)CC3)ccc21	-5	3	74*	-3	-14	·	84*
COc1ccc(Cc2nnc(SCC(=O)Nc3ccc(C)cc3)n(N)c2=O)cc1	6	0	-11	·	-5	0	·
O=C(O)CCc1ccc(-c2cccs2)n1NC(=O)c1ccc(Cl)cc1Cl	2	6	-8	-8	71	2	·
CCOc1cc(/C=N/Nc2nc(N3CCCCC3)nc(N3CCCCC3)n2)ccc1OC(=O)c1ccco1	0	·	71*	0	-4	·	2
O=C(/C=C/c1cc([N+](=O)[O-])ccc1OC(F)F)Nc1cccc2ccccc12	1	-2	63*	-2	·	2	48*
COc1ccc(OC)c(C=NNC(=O)CN2CCSCC2)c1	·	·	·	·	·	i	·
Cc1cc2c(c(=O)n1Cc1cccnc1)C(Cc1ccccc1)C(C#N)=C(N)O2 (stereo unspecified)	-6	-15	53*	10	14	-4	32
COc1ccc(S(=O)(=O)N2CCC(CN3C(=O)c4cccc5cccc(c45)C3=O)CC2)cc1	-53	2	63*	2	-8	-197	25
CCc1ccc(S(=O)(=O)c2nnn3c2nc(N2CCOCC2)c2ccccc23)cc1	8	-15	60*	5	-11	-23	36*
Cc1nc2ccccn2c1C(=O)NN=Cc1cc(C)n(-c2ccc(Br)cc2)c1C	·	·	·	·	·	-7	·
COC(=O)NN=Cc1cc(C)n(-c2ccccc2)c1C	·	·	·	·	·	5	·
COc1ccccc1/C=C/C=Nn1c(-c2cc(-c3ccccc3)n[nH]2)n[nH]c1=S	·	·	·	·	·	3	·
CC(=NN1CCN(c2ccccc2)CC1)c1ccncc1	·	·	·	·	·	1	·
O=S(=O)(Nc1cccc2ccccc12)c1cccc2nonc12	-14	2	-2	-18	17	0	·
O=C(NCCc1ccccc1)C(c1cccs1)N(C(=O)CCl)c1ccc(Cl)cc1 (stereo unspecified)	1	5	56*	-22	5	2	54*
O=C(O)CC(NC(=O)CCC1CCCCC1)c1cc([N+](=O)[O-])ccc1Cl (stereo unspecified)	-2	3	60*	-7	-4	3	67*
COC(=O)c1ccc(NC(=O)c2nc(S(=O)(=O)Cc3cccc(C)c3)ncc2Cl)cc1	1	-4	55*	-98	-1	·	29
CS(=O)(=O)c1ccc(-c2csc(-c3cccnc3)n2)cc1	0	-2	58*	6	·	4	50*
CC(=O)Nc1cccc(C(C)=NNC(=O)c2ccc(Cn3nc([N+](=O)[O-])c(Cl)c3C)o2)c1	·	·	·	·	·	1	·
